Tests used:
[1] = Oral bioavailability in Wistar rat at 100 mg/kg; format: ADME, organism-based; conditions: in vivo
Summary of the method: (§1)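 Wistar rats, three per route. Dosed IV at 3 mg/kg or orally at 10, 30 or 100 mg/kg; the 100 mg/kg arm used a suspension, others a 2.5 mg/mL filtered 75% PEG300/25% D5W formulation. Six 100 μL blood samples serially per rat within 24 h. LC-MS/MS of plasma, noncompartmental parameters; F is dose-corrected AUCpo/AUCiv.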

[2] = Cytotoxicity against human HuH7 cells; format: cell-based; conditions: Huh-7 cells
[3] = AUC in Wistar rat at 3 mg/kg, iv; format: ADME, organism-based; set-up: dose 3 mg/kg, route intravenous; conditions: plasma; summary of the method: as §1
[4] = system: Mus musculus; experiment: Oral bioavailability in Balb/c mouse at 20 mg/kg; format: ADME, organism-based; conditions: in vivo
Summary of the method: (§2)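 Male Balb/c mice (n = 3 per group). Compound as a 2.5 mg/mL solution in PEG300/D5W 3:1, filtered. Given by lateral tail vein at 5 mg/kg (2 mL/kg) or orally at 20 mg/kg (8 mL/kg). Six serial 50 μL retro-orbital blood samples to 24 h, heparinized plasma. Plasma extracted with acetonitrile:methanol 3:1 with internal standard, LC-MS/MS. Noncompartmental analysis; F = AUCpo×dose_iv/AUCiv×dose_po.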

[5] = Oral bioavailability in Wistar rat at 10 mg/kg; format: ADME, organism-based; conditions: in vivo; summary of the method: as §1
[6] = Cytotoxicity against mouse BA/F3 cells; format: cell-based; conditions: baf3
[7] = system: CHO; experiment: Cytotoxicity against CHO cells; format: cell-based, Cricetulus griseus; conditions: chinese hamster
[8] = system: Plasmodium berghei; experiment: Antimalarial activity against Plasmodium berghei ANKA expressing GFP infected in NMRI mouse assessed as reduction of parasite level in blood at 100 mg/kg, po administered 24 hrs post infection measured after 72 hrs post infection by flow cytometry; format: functional; set-up: scale not given: the % may be the effect or the level left
Summary of the method: (§3)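 Female NMRI mice (20–22 g, n=3) are infected i.v. with 2×10^7 P. berghei GFP ANKA-infected erythrocytes. Oral compound in 75% PEG300/25% D5W is given at 10 mL/kg, once at 24 h or daily at 24/48/72 h post-infection. Parasitemia is read by flow cytometry at 72 h (single dose) or 96 h (triple dose). Activity is % reduction of mean parasitemia versus untreated controls.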

[9] = target: Voltage-gated inwardly rectifying potassium channel KCNH2 (Homo sapiens, UniProt Q12809); experiment: Inhibition of human ERG channel expressed in CHO cells by patch clamp assay; format: cell-based
[10] = Tmax in Wistar rat at 10 mg/kg, po; format: ADME, organism-based; set-up: dose 10 mg/kg, route oral; conditions: in vivo
[11] = system: Plasmodium falciparum; experiment: Antimalarial activity against Plasmodium falciparum 3D7 after 72 hrs by SYBR green fluorescence assay; format: functional, organism-based; conditions: 3D7, 72 h
Summary of the method: (§4)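 P. falciparum grown in O+ erythrocytes, screened in medium without human serum plus 0.5% Albumax II. Twelve-point half-log dilutions up to 10 μM final. 0.3% parasitemia, 2.5% hematocrit; 72 h at 37 °C under low-oxygen gas. Lysis buffer with SYBR Green added, 24 h at 25 °C, fluorescence read at 485/530 nm.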

[12] = system: Plasmodium berghei; experiment: Antimalarial activity against Plasmodium berghei ANKA expressing GFP infected in po dosed NMRI mouse assessed as reduction of parasite level in blood administered 24 hrs post infection measured after 72 hrs post infection by flow cytometry; format: functional
[13] = AUC (all) in Wistar rat at 30 mg/kg, po; format: ADME, organism-based; set-up: dose 30 mg/kg, route oral; conditions: plasma; summary of the method: as §1
[14] = Apparent permeability across basolateral to apical side in human Caco2 cells by LC/MS analysis; format: ADME, cell-based; conditions: Caco-2
Summary of the method: (§5)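 Caco-2 monolayers in 96-well format. Compound measured in apical and basolateral chambers by LC/MS, giving Papp in the A–B and B–A directions. Values reported in cm/s × 10⁶.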

[15] = Half life in Balb/c mouse at 20 mg/kg, po; format: ADME, organism-based; set-up: dose 20 mg/kg, route oral; conditions: in vivo; summary of the method: as §2
[16] = Half life in Balb/c mouse at 5 mg/kg, iv; format: ADME, organism-based; set-up: dose 5 mg/kg, route intravenous; conditions: in vivo; summary of the method: as §2
[17] = Cmax in Wistar rat at 10 mg/kg, po; format: ADME, organism-based; set-up: dose 10 mg/kg, route oral; conditions: in vivo
Summary of the method: (§6)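 Rat snapshot PK: two Wistar rats dosed orally at 10 mg/kg, formulated at 2.5 mg/mL in 75% PEG300/25% D5W. Blood (100 μL) taken at 0.5, 1, 3 and 5 h post dose. Plasma pooled by sampling time, then analysed by LC-MS/MS.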

[18] = Cmax in Wistar rat at 30 mg/kg, po; format: ADME, organism-based; set-up: dose 30 mg/kg, route oral; conditions: in vivo; summary of the method: as §1
[19] = Apparent permeability across apical to basolateral side in human Caco2 cells by LC/MS analysis; format: ADME, cell-based; conditions: Caco-2; summary of the method: as §5
[20] = system: Plasmodium berghei; experiment: Antimalarial activity against Plasmodium berghei ANKA expressing GFP infected in NMRI mouse assessed as increase of mouse survival at 30 mg/kg, po administered 24 hrs post infection (reference value: 6 to 7 days); format: functional
[21] = Cytotoxicity against human 293T cells; format: cell-based; conditions: HEK-293T cells
[22] = Tmax in Balb/c mouse at 20 mg/kg, po; format: ADME, organism-based; set-up: dose 20 mg/kg, route oral; conditions: in vivo; summary of the method: as §2
[23] = Clearance in Balb/c mouse plasma at 5 mg/kg, iv; format: ADME, organism-based; set-up: dose 5 mg/kg, route intravenous; summary of the method: as §2
[24] = Tmax in Wistar rat at 30 mg/kg, po; format: ADME, organism-based; set-up: dose 30 mg/kg, route oral; conditions: in vivo; summary of the method: as §1
[25] = system: Plasmodium berghei; experiment: Antimalarial activity against Plasmodium berghei ANKA expressing GFP infected in NMRI mouse assessed as increase of mouse survival at 30 mg/kg, po administered 24 hrs post infection qd for 3 days (reference value: 6 to 7 days); format: functional
[26] = Cytotoxicity against human Hep2 cells; format: cell-based; conditions: HEp-2 cells
[27] = system: Mus musculus; experiment: AUC (0 to 24 hrs) in Balb/c mouse at 5 mg/kg, iv; format: ADME, organism-based, Plasma; set-up: time < 24 hr, dose 5 mg/kg, route intravenous; conditions: in vivo; summary of the method: as §2
[28] = Volume of distribution in Balb/c mouse at 5 mg/kg, iv; format: ADME, organism-based; set-up: dose 5 mg/kg, route intravenous; conditions: in vivo; summary of the method: as §2
[29] = Clearance in Wistar rat at 3 mg/kg, iv; format: ADME, organism-based; set-up: dose 3 mg/kg, route intravenous; conditions: in vivo; summary of the method: as §1
[30] = Half life in Wistar rat at 100 mg/kg, po; format: ADME, organism-based; set-up: dose 100 mg/kg, route oral; conditions: in vivo; summary of the method: as §1
[31] = Permeability of the compound by PAMPA; format: ADME
Summary of the method: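 PAMPA in 96-well filter plates. Permeated compound quantified by UV absorbance at 260–290 nm. Reported as percentage absorbed.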

[32] = Half life in Wistar rat at 30 mg/kg, po; format: ADME, organism-based; set-up: dose 30 mg/kg, route oral; conditions: in vivo; summary of the method: as §1
[33] = Tmax in Wistar rat at 100 mg/kg, po; format: ADME, organism-based; set-up: dose 100 mg/kg, route oral; conditions: in vivo; summary of the method: as §1
[34] = system: Rattus norvegicus; experiment: Dose normalized AUC (0 to 5 hrs) in Wistar rat at 10 mg/kg, po; format: ADME, organism-based; set-up: dose 10 mg/kg, route oral; conditions: in vivo; summary of the method: as §6
[35] = Half life in Wistar rat at 10 mg/kg, po; format: ADME, organism-based; set-up: dose 10 mg/kg, route oral; conditions: in vivo
[36] = system: Plasmodium falciparum; experiment: Antimalarial activity against Plasmodium falciparum W2 after 72 hrs by SYBR green fluorescence assay; format: functional, organism-based; conditions: W2, 72 h; summary of the method: as §4
[37] = Cmax in Balb/c mouse at 20 mg/kg, po; format: ADME, organism-based; set-up: dose 20 mg/kg, route oral; conditions: in vivo; summary of the method: as §2
[38] = AUC (all) in Wistar rat at 10 mg/kg, po; format: ADME, organism-based; set-up: dose 10 mg/kg, route oral; conditions: plasma; summary of the method: as §1
[39] = system: Plasmodium berghei; experiment: Antimalarial activity against Plasmodium berghei ANKA expressing GFP infected in NMRI mouse assessed as increase of mouse survival at 100 mg/kg, po administered 24 hrs post infection (reference value: 6 to 7 days); format: functional
[40] = AUC (all) in Wistar rat at 100 mg/kg, po; format: ADME, organism-based; set-up: dose 100 mg/kg, route oral; conditions: plasma; summary of the method: as §1
[41] = system: Plasmodium berghei; experiment: Antimalarial activity against Plasmodium berghei ANKA expressing GFP infected in NMRI mouse assessed as reduction of parasite level in blood at 30 mg/kg, po administered 24 hrs post infection qd for 3 days measured after 96 hrs post infection by flow cytometry; format: functional; set-up: scale not given: the % may be the effect or the level left; summary of the method: as §3
[42] = system: Mus musculus; experiment: AUC (0 to 24 hrs) in Balb/c mouse at 20 mg/kg, po; format: ADME, organism-based, Plasma; set-up: time < 24 hr, dose 20 mg/kg, route oral; conditions: in vivo; summary of the method: as §2
[43] = Oral bioavailability in Wistar rat at 30 mg/kg; format: ADME, organism-based; conditions: in vivo; summary of the method: as §1
[44] = system: Plasmodium berghei; experiment: Antimalarial activity against Plasmodium berghei ANKA expressing GFP infected in NMRI mouse assessed as reduction of parasite level in blood at 30 mg/kg, po administered 24 hrs post infection measured after 72 hrs post infection by flow cytometry; format: functional; set-up: scale not given: the % may be the effect or the level left; summary of the method: as §3
[45] = Half life in Wistar rat at 3 mg/kg, iv; format: ADME, organism-based; set-up: dose 3 mg/kg, route intravenous; conditions: in vivo; summary of the method: as §1

Voltage-gated inwardly rectifying potassium channel KCNH2, sequence (Q12809 whole entry): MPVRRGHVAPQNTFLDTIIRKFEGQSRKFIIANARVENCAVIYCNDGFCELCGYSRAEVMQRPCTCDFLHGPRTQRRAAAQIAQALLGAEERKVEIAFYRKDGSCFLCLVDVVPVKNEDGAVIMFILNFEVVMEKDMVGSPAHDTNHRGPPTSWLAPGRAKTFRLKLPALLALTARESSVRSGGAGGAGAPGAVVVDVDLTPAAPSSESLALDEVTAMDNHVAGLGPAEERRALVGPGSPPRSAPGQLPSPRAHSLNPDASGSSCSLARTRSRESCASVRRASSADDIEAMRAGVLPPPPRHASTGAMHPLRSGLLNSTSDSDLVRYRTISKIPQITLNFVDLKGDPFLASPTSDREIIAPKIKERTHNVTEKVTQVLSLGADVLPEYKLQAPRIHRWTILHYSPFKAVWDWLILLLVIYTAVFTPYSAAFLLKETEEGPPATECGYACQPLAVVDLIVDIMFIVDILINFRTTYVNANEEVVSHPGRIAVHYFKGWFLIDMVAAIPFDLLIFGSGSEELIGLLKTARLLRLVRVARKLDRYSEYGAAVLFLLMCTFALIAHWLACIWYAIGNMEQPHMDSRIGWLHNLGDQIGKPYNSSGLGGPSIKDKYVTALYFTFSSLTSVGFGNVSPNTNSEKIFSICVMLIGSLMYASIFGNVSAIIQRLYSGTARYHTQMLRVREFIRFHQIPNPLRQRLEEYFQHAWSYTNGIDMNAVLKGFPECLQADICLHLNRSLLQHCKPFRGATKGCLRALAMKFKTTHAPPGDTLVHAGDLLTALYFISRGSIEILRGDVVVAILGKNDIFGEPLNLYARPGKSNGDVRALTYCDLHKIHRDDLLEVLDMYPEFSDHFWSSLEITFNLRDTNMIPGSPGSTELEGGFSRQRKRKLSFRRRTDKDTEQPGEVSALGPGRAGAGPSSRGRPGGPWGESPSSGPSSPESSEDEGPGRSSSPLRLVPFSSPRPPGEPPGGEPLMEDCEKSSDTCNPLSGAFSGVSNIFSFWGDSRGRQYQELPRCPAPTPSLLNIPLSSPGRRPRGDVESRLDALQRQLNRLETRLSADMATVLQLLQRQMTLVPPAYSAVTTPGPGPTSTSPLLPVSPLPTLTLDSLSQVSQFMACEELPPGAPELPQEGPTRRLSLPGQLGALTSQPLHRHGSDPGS

Work on `CC1(C)c2nc(-c3ccc(F)cc3)c(Nc3ccc(F)cc3)n2CCN1C(=O)CN` [GANAPLACIDE] yielded a bioavailability [1] of 57%, a CC50 [2] of over 12 µM and an AUC [3] of 1.83 µM·h. The F [4] was 74%, the bioavailability [5] was 20% and the CC50 [6] was over 12 µM. It also gave a CC50 [7] of over 12 µM, an Activity [8] of 99.4% and an IC50 [9] of 13.4 µM. It also gave a Tmax [10] of 1.5 h, an EC50 [11] of 0.01 µM and an ED99 [12] of 2.2 mg/kg. For the same compound, the AUC [13] was 7.34 µM·h, the Papp B→A [14] was 2.99 ×10⁻⁶ cm/s and the half-life [15] was 4.35 h. The half-life [16] was 2 h, the Cmax ([17]; Wistar) was 126 nM and the Cmax [17] was 91 nM. The Cmax [18] was 580 nM, the Papp A→B [19] was 1.26 ×10⁻⁶ cm/s and the Survival [20] was 16.3 days. It also gave a CC50 [21] of over 12 µM, a Tmax [22] of 1 h and a clearance [23] of 49.2 mL/min/kg. It also gave a Tmax [24] of 4.3 h, a Survival [25] of 17.7 days and a CC50 [26] of over 12 µM. It also gave an AUC [27] of 4.119 µM·h, a Vd [28] of 10.2 L/kg and a clearance [29] of 67.5 mL/min/kg. For the same compound, the half-life [30] was 8.4 h, the permeability [31] was 51.8% and the half-life [32] was 6.3 h. The Tmax [33] was 8 h, the AUC/dose [34] was 1.2 min.ug/ml/(mg/kg) and the half-life [35] was 4.7 h. The EC50 [36] was 0.006 µM, the Cmax [37] was 1540 nM and the AUC [38] was 0.974 µM·h. The Survival [39] was 14 days, the AUC [40] was 34.9 µM·h and the Activity [41] was 99.8%. The AUC [42] was 12.155 µM·h, the bioavailability [43] was 40% and the Activity [44] was 99.5%. The half-life [45] was 4.6 h.
